These results are taken from PubChem BioAssay.

Assay [1] is described as follows: inhibitors of TNFa-induced NFkB p65 translocation, primary screen, imaging, HUVEC, MLSMR starter and 10KST1 sets (AID 438;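 active = inhibition above 20% together with a positive visual image hit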;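 note: compound added about 3h40 before a 20 min TNFalpha stimulation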;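 for inhibition: signal is the nuclear over cytoplasmic p65 intensity ratio per well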). To be noted: HUVEC TNFa-induced p65 nuclear translocation; cell count: measured here: nuclei count (cytotoxicity indicator), at 2.08 µM; inhibition: at 2 µM, stronger effect = higher value, 0% TNFa-plus-vehicle, 100% no-TNFa wells.
The nature of assay [2]: inhibitors of E-selectin induction by TNFa, primary screen, imaging, HUVEC, immunofluorescence, MLSMR starter and 10KST1 sets (AID 487;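 active = visually confirmed hit in the image check and inhibition above 20%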;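 for inhibition: signal is fraction of cell area covered by stained E-selectin grains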;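 for nuclei count: 100% = median nuclei count of all wells on the same plate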). To be noted: HUVEC TNFalpha-induced E-selectin immunofluorescence imaging, at 2 µM; inhibition: stronger effect = higher value; nuclei count: measured here: cell number, toxicity.
Assay [3] in a line: DUSP6 inhibitors restoring Erk phosphorylation by chemical complementation, primary imaging in DUSP6-transfected HeLa (AID 609;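 active = compounds giving at least 50% inhibition in the cell-based MKP-3 phosphatase rescue imaging test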;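 for inhibition: phospho-Erk level distribution per well compared with pooled transfected vehicle control wells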). To be noted: HeLa MKP-3 transfected, phospho-Erk imaging KS statistic, at 10 µM, cells stimulated with TPA for 15 min.
In assay [4] the target is Dual specificity protein phosphatase 6 (Homo sapiens) (UniProt Q16828). The assay is described as above. The note with it: HeLa MKP-3 transfected, phospho-Erk imaging KS statistic; at 10 µM; stronger effect = higher value; cells stimulated with TPA for 15 min.
Sequence of Dual specificity protein phosphatase 6 (Homo sapiens) (Q16828 whole entry, looked up): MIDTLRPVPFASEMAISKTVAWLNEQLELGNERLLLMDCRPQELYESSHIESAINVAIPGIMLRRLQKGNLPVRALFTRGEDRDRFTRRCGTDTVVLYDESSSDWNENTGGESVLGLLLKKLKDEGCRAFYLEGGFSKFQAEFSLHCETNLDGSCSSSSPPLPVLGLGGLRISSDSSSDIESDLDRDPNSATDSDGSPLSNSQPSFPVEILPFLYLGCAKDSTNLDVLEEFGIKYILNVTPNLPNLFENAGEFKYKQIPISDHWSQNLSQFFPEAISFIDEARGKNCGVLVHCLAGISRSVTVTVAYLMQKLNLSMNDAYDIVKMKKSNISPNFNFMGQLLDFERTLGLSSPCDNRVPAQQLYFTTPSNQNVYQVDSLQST
Assay [5] deals with Voltage-gated potassium channel subunit beta-2 (Rattus norvegicus) (UniProt P62483). Kind of assay: KvBeta enzyme negative modulators, primary screen, biochemical, NADPH fluorescence (AID 622;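 active = fluorescence slope higher than the sample average by over 3 SD, cut at about -0.22 in these data, passing the limit was not always enough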;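 note: slope of raw intensity against log time taken from 70 to 1610 s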). To be noted: recombinant KvBeta, 4-cyanobenzaldehyde reduction, at 10 µM, stronger effect = higher value.
Sequence of Voltage-gated potassium channel subunit beta-2 (Rattus norvegicus) (P62483 whole entry, looked up): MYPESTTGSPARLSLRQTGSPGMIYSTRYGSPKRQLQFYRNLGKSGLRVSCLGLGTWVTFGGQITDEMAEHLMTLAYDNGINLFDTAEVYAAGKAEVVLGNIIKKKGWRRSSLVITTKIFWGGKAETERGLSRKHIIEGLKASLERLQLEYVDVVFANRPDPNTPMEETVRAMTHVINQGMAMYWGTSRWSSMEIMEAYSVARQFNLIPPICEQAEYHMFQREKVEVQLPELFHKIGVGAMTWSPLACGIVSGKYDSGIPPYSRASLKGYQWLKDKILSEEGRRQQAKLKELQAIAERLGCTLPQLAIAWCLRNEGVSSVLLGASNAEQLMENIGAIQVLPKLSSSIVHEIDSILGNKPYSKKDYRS
The target is the same in assay [6]. The assay can be described thus: KvBeta positive modulators, primary screen, biochemical, NADPH fluorescence (AID 623;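 active = NADPH fluorescence slope more negative than the mean of all samples by about 3 SD, 99.7% confidence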;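 note: fluorescence intensity change per second fitted from 20 to 320 s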). To be noted: Recombinant KvBeta, NADPH fluorescence decrease slope, 10 min; at 10 µM; stronger effect = lower value.
Assay [7] concerns the target Alpha-2C adrenergic receptor (Homo sapiens) (UniProt P18825). Kind of assay: modulators of alpha2C/GIRK thallium flux, primary screen, cell-based, HEK293 alpha2C/GIRK1/2 (AID 624;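 active = fluorescence slope after compound addition differing from the mean of all screened samples at 99.7% confidence, in either direction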;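 note: slope of fluorescence ratio to pre-addition baseline per second over 15 to 24 s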). To be noted: thallium flux BTC fluorescence, at 10 µM, actives lie on both sides.
Assay [8] can be described thus: inhibitors of larval lipid processing in zebrafish, primary screen, whole organism, PED6 fluorescence, gall bladder and intestine (AID 686).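 Note: larvae 5 to 7 days old with five fish per well; signal comes from phospholipase A2 cleavage of quenched PED6 carried via bile; overnight exposure to compound and PED6 before scoring.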 To be noted: Zebrafish larvae PED6 lipid processing, fluorescence scoring; screened at 20 µM (by protocol). In a few lines:
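System: live zebrafish larvae aged 5-7 days, whole organism; measure: graded gall bladder and intestinal fluorescence inhibition per well; incubation: overnight exposure; reagent: ingested quenched lipid PED6 at 100 nM; signal: By-eye fluorescence microscopy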

A short description of assay [9]: inhibitors of Chlamydomonas gravitaxis, primary screen, whole organism, Chlamydomonas reinhardtii, WT vs cilia-less mutant, absorbance, 96-well (AID 463189;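 active = inhibition at or above 50% relative to wild type and mutant plate controls; inactive = inhibition below 50%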;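 note: 0% = wild type cc124 cells in DMSO and 100% = ciliumless bld1 mutant cells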). To be noted: OD600 absorbance, 2 days, at 10 µM, stronger effect = higher value.
[10] abbreviates: measured here: cell density z-score.
Setting [11] is: measured here: nuclear c-Myc green intensity z-score.
The mark [12] stands for this setting: measured here: nuclear pErk red intensity z-score, stronger effect = higher value.

Activity calls are given as the source filed them.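 Rule for the calls, unless noted: active = a full or partial loss of lipid-probe fluorescence in the fish gall bladder, intestine or both, judged by eye; inactive = no fluorescence loss, or compound toxic to the fish.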

Sequence of Alpha-2C adrenergic receptor (Homo sapiens) (P18825 whole entry, looked up): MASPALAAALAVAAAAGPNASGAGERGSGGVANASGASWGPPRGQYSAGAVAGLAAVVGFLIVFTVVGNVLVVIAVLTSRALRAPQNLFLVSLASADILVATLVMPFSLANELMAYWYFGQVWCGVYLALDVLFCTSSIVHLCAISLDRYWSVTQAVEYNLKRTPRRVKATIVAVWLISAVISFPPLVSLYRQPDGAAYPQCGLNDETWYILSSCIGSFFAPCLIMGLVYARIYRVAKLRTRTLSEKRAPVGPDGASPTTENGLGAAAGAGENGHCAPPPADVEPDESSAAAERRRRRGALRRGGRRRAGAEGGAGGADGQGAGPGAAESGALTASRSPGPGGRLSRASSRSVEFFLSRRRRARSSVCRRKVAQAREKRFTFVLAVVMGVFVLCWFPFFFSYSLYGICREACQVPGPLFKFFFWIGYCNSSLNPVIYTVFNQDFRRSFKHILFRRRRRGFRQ

Take `CCCOc1ccc(/C(O)=C2/C(=O)C(=O)N(CCCn3ccnc3)C2c2cccs2)cc1` (centres undefined): the cell count in assay [1] is 537. In addition, the inhibition in assay [1] was -14.3% (inactive); in [2] it was -124% (inactive); in [4] it was -18.6% (inactive); in assay [9] it was 0.323% (inactive). The compound further had a nuclei count in assay [2] of 150%. The figures for the z-score in assay [3] (setting [10]), in assay [3] (setting [11]) and in assay [3] (setting [12]) were -0.681, -0.103 and 0.12, respectively. Also, in assay [5], the fluorescence slope is -0.495 (inactive). Moreover, the NADPH fluorescence slope in assay [6] is -3.4e-05 (inactive). The slope in assay [7] was 0.00501 (inactive). Also, the result in [8] was inactive.
With `COc1cccc(C2C(C#N)=C(N)Oc3cc(C)[nH]c(=O)c32)c1OC` (centres undefined), the cell count in assay [1] was 508. Moreover, the inhibition is -31.3% (inactive) in assay [1], -89.8% (inactive) in assay [2], -2.47% (inactive) in [4] and 9.96% (inactive) in assay [9]. This compound yielded a nuclei count in assay [2] of 158%. For the same compound, the z-score is -0.315 in [3] (setting [10]), -0.918 in [3] (setting [11]) and -0.838 in assay [3] (setting [12]). The fluorescence slope in assay [5] is -0.524 (inactive). For the same compound, the NADPH fluorescence slope in assay [6] was -4.3e-05 (inactive). The slope in [7] was 0.00584 (inactive). Besides, in assay [8], the compound was called inactive.
Take `Cc1cc2c(c(=O)n1Cc1cccnc1)C(c1ccccc1)C(C#N)=C(N)O2` (centres undefined): in assay [1], the cell count worked out at 550. Further, the inhibition is -28.8% (inactive) in assay [1], -50% (inactive) in assay [2], -6.06% (inactive) in [4] and 22.9% (inactive) in assay [9]. Moreover, in [2], the nuclei count was 160%. Further, the z-score is -0.164 in assay [3] (setting [10]), -2.06 in assay [3] (setting [11]) and -1.42 in [3] (setting [12]). For the same compound, the fluorescence slope in assay [5] was -0.537 (inactive). For the same compound, the NADPH fluorescence slope in assay [6] is -2.7e-05 (inactive). Further, the slope in assay [7] is 0.00757 (inactive). The call in [8] was inactive.
With `Cn1c(=O)cc(NCc2ccccc2)[nH]c1=O`, the cell count in [1] stood at 451. Besides, the inhibition in [1] was -5.5% (inactive); in assay [2], -114% (inactive); in [4], -0.624% (inactive); in assay [9], -4.62% (inactive). In [2], the nuclei count is 164%. For the same compound, the z-score is 1.39 in assay [3] (setting [10]), -0.42 in assay [3] (setting [11]) and -0.956 in assay [3] (setting [12]). Also, in assay [5], the fluorescence slope is -0.333 (inactive). Further, the NADPH fluorescence slope in [6] was 5.7e-06 (inactive). Moreover, the slope in [7] is 0.00621 (inactive). Also, in assay [8], the call was inactive.
On to `C=CCOC(=O)C1=C(C)NC(SCC(=O)N(CC)CC)=C(C#N)C1c1ccccc1` (centres undefined), for which the cell count in [1] turned out to be 348. Moreover, the inhibition was -0.8% (inactive) in assay [1], -27.9% (inactive) in assay [2], -0.584% (inactive) in assay [4] and 4.36% (inactive) in [9]. The compound further displayed a nuclei count in assay [2] of 140%. Further, the figures for the z-score in assay [3] (setting [10]), in [3] (setting [11]) and in assay [3] (setting [12]) were 1.19, 0.414 and -0.822, respectively. The fluorescence slope in [5] was -0.405 (inactive). Also, the NADPH fluorescence slope in assay [6] is -1.3e-05 (inactive). Further, the slope in [7] is 0.00552 (inactive). Besides, the result in assay [8] was inactive.
`COCCOC(=O)c1c(C)nc(SCC(=O)Nc2ccc(C)cc2)c(C#N)c1-c1ccco1`: in [1], the cell count came to 403. Further, the inhibition in [1] is 0.9% (inactive); in [2], -123% (inactive); in [4] it was -2.59% (inactive); in assay [9], 7.49% (inactive). The nuclei count in [2] came to 124%. For the same compound, the z-score is 1.33 in assay [3] (setting [10]), 0.851 in assay [3] (setting [11]) and -1.03 in assay [3] (setting [12]). In assay [5], the fluorescence slope was -0.446 (inactive). Moreover, in assay [6], the NADPH fluorescence slope is -8.7e-05 (inactive). In addition, the slope in assay [7] was 0.00716 (inactive). The compound was called inactive in assay [8].
On to `CN1c2ccccc2N(C)C1c1c(O)ccc2ccccc12`, for which the cell count in assay [1] worked out at 340. The inhibition was -22% (inactive) in assay [1], -387% (inactive) in assay [2], -2.07% (inactive) in [4] and 1.66% (inactive) in [9]. Besides, in assay [2], the nuclei count turned out to be 180%. In addition, the z-score was 0.38 in assay [3] (setting [10]), -1.52 in assay [3] (setting [11]) and 0.412 in assay [3] (setting [12]). Besides, the fluorescence slope in [5] is -0.407 (inactive). The NADPH fluorescence slope in [6] is -4.1e-05 (inactive). Moreover, the slope in assay [7] was 0.00586 (inactive). The result in assay [8] was inactive.
Take `Cc1coc2c(O)cc3c(c12)OC1(N2CCCCC2)C(=O)NCCCC31` (centres undefined): the cell count in assay [1] was 537. In addition, the inhibition in assay [1] is -25.4% (inactive); in assay [2] it was -78.3% (inactive); in assay [4] it was -15% (inactive); in [9], 19.5% (inactive). Moreover, the nuclei count in assay [2] was 144%. Also, the z-score is -0.8 in [3] (setting [10]), 0.13 in assay [3] (setting [11]) and 2.15 in assay [3] (setting [12]). For the same compound, the fluorescence slope in [5] was -0.515 (inactive). In addition, the NADPH fluorescence slope in assay [6] is -4.3e-05 (inactive). Also, the slope in assay [7] is 0.00313 (inactive). Moreover, the compound was classed as inactive in [8].
For the compound `CCCc1[nH]nc2c1C(c1cccc(OC)c1)C(C#N)=C(N)O2` (centres undefined), in [1], the cell count worked out at 653. Besides, the inhibition in assay [1] is -18% (inactive); in assay [2], 32.3% (inactive); in assay [4], 1.04% (inactive); in assay [9], 11.7% (inactive). This compound came in with a nuclei count in assay [2] of 178%. Moreover, the z-score in assay [3] (setting [10]) is -0.436; in assay [3] (setting [11]), -0.724; in assay [3] (setting [12]) it was 0.801. The fluorescence slope in assay [5] was -0.401 (inactive). In addition, the NADPH fluorescence slope in [6] was -5.6e-05 (inactive). Further, in [7], the slope was 0.00438 (inactive). Further, the outcome in [8] was inactive.
With `O=C1C=C(O)CC(c2cccs2)C1` (centres undefined), the cell count in assay [1] was found to be 590. Also, the inhibition in assay [1] is 1.5% (inactive); in assay [2] it was -11.9% (inactive); in assay [4], -1.12% (inactive); in assay [9] it was -9.61% (inactive). Moreover, the nuclei count in [2] turned out to be 126%. The z-score was -0.072 in assay [3] (setting [10]), -0.344 in assay [3] (setting [11]) and -0.148 in [3] (setting [12]). In [5], the fluorescence slope is -0.536 (inactive). In addition, the NADPH fluorescence slope in [6] was -5.7e-05 (inactive). In addition, the slope in assay [7] is 0.00523 (inactive). Further, in assay [8], the compound was classed as inactive.
For `N#Cc1c(-c2ccccc2Cl)cc(C2CC2)nc1N`, the cell count in [1] was 577. Besides, the inhibition in assay [1] was -16.2% (inactive); in [2] it was -31.3% (inactive); in assay [4], -2.47% (inactive); in assay [9], -9.3% (inactive). In assay [2], this compound had a nuclei count of 172%. The z-score is 0.235 in [3] (setting [10]), -0.47 in assay [3] (setting [11]) and 0.466 in [3] (setting [12]). For the same compound, the fluorescence slope in [5] is -0.415 (inactive). In [6], the NADPH fluorescence slope was -2.4e-05 (inactive). In addition, in assay [7], the slope was 0.00637 (inactive). Besides, the call in assay [8] was inactive.
For the compound `Cc1ccc(N(CC(=O)O)C2SC(=O)NC2=O)cc1` (centres undefined), the cell count in assay [1] is 529. In addition, the inhibition in assay [1] was -12.4% (inactive); in assay [2] it was -72.5% (inactive); in assay [4], 18.2% (inactive); in assay [9] it was 31.2% (inactive). Also, the nuclei count in assay [2] turned out to be 142%. Also, the z-score in assay [3] (setting [10]) is 0.0556; in assay [3] (setting [11]), 0.578; in assay [3] (setting [12]) it was -1.85. Also, the fluorescence slope in [5] was -0.507 (inactive). The NADPH fluorescence slope in assay [6] is -2.2e-05 (inactive). The slope in assay [7] was 0.00492 (inactive). The outcome in [8] was inactive.
With `COc1ccc(CCNC(=O)c2ccc(=O)[nH]n2)cc1OC`, the cell count in [1] is 452. The inhibition is -9.3% (inactive) in [1], -124% (inactive) in assay [2], 7.48% (inactive) in assay [4] and 1.24% (inactive) in [9]. Moreover, in [2], the nuclei count is 113%. The z-score is -0.121 in assay [3] (setting [10]), -0.331 in assay [3] (setting [11]) and -0.384 in [3] (setting [12]). In [5], the fluorescence slope is -0.517 (inactive). The NADPH fluorescence slope in assay [6] was -0.000115 (inactive). Moreover, the slope in assay [7] is 0.00414 (inactive). Also, the result in [8] was inactive.

What is called inhibition is the drop in the measured response relative to a control, in per cent.
